Results published in ChEMBL document CHEMBL4393742, “Structure-activity analysis of peptidic Chlamydia HtrA inhibitors” (Bioorg Med Chem, 2019).
pIC50: −log10 of the molar value. Active and inactive are the calls of the source. The rule behind the calls is not given here. Square brackets hold non-standard residues; d marks the D form. Peptide text beside a SMILES is read from it. * marks the point of attachment. ξ: configuration not given here. Boc = CC(C)(C)OC(=O)*; ξV = CC(C)C(N)C(=O)O

Tests used:
[1] = Inhibition of bovine pancreas chymotrypsin using AAPF-pNA as substrate preincubated for 15 mins followed by substrate addition and measured every 15 secs for 5 mins; design: species or system Bos taurus
Outline: (§1)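 Enzyme and inhibitor (in DMSO) were preincubated at 37 °C for 15 min in 0.10 M Tris-HCl, pH 8.1, with 0.02 M CaCl₂. The pNA substrate was added to start the reaction. A405 was monitored every 15 s over 5 min at 37 °C. Runs were in triplicate, and inhibition was expressed as percent enzyme activity remaining.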

[2] = system: Chlamydia trachomatis; assay: (§2) Antibacterial activity against Chlamydia trachomatis D/UW-3/Cx strain infected in mouse McCoy cells assessed as inclusion forming units at 100 uM treated 16 hrs post infection measured at 44 hrs post-infection by Evan's blue staining based-confocal microscopic analysis (reference value: 62 +/- 8.5 10^5U/mL); assay type: functional
[3] = (§3) Inhibition of recombinant chlamydia trachomatis serovar L2 434/Bu/ATCC VR-902B HtrA expressed in Escherichia coli BL21(DE3) using MeOCoum-ENLHLPLPIIF-NH-DNP as fluorescent mimotope preincubated for 20 mins followed by mimotope addition in presence of fluorophore 7-methoxycoumarin-4-acetic acid by plate reader based fluorescence assay; design: species or system Chlamydia trachomatis 434/Bu
[4] = system: Chlamydia trachomatis 434/Bu; assay: as §3, with “Potency index, ratio of JO146 IC50 to compound IC50 for inhibition” for “Inhibition”
[5] = target: Trypsin (Homo sapiens, UniProt P07477+P07478+P35030); assay: Inhibition of human trypsin using Nalpha-benzoyl-DL-R-pNA as substrate preincubated for 15 mins followed by substrate addition and measured every 15 secs for 5 mins; assay type: protein assay; outline: as §1
[6] = target: T1, Neutrophil elastase (Homo sapiens, UniProt P08246); assay: Inhibition of human neutrophil elastase using AAPV-pNA as substrate preincubated for 15 mins followed by substrate addition and measured every 15 secs for 5 mins; outline: as §1
T1 sequence (P08246 whole entry): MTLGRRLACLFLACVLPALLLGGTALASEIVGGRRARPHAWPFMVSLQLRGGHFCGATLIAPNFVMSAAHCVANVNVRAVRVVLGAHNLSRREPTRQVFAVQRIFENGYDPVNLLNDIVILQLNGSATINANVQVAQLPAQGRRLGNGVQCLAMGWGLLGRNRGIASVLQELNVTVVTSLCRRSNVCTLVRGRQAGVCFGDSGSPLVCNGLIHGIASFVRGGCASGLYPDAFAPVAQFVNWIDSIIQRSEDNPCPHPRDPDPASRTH

[7] = system: Chlamydia pecorum; assay: as §2, with “pecorum IPA ATCC VR629” for “trachomatis D/UW-3/Cx strain”, “342.55646” for “62”, “6.53872” for “8.5”; assay type: functional
[8] = Inhibition of chlamydia trachomatis HtrA using MCA-ENLHLPLPIIF-DNP as substrate by FRET or pNA assay
Outline: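 Recombinant CtHtrA at 0.5 mg/mL stock, preincubated with inhibitor in DMSO in 50 mM Tris/20 mM MgCl2, pH 7.0, for 20 min at 37 °C. Reaction started with quenched fluorescent peptide (methoxycoumarin fluorophore, DNP quencher; 1 mg/mL stock in 50% isopropanol). Fluorescence read immediately at ex 340/em 405 nm over 50 cycles.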

[9] = system: Chlamydia trachomatis; assay: as §2, with “trachomatis D/UW-3/Cx infected in” for “trachomatis D/UW-3/Cx strain infected in”, “assessed as reduction in inclusion forming” for “assessed as inclusion forming”; assay type: functional
[10] = system: Chlamydia trachomatis 434/Bu; assay: as §3, with “Activation of recombinant” for “Inhibition of recombinant”, “fluorescent mimotope at <50 uM preincubated for” for “fluorescent mimotope preincubated for”
[11] = system: Chlamydia pecorum; assay: Antibacterial activity against Chlamydia pecorum IPA ATCC VR629 infected in mouse McCoy cells assessed as reduction in inclusion forming units at 100 uM treated 16 hrs post infection measured at 44 hrs post-infection by Evan's blue staining based-confocal microscopic analysis (reference value: 342.55646 +/- 6.53872 10^5U/mL); assay type: functional

| SMILES | pIC50 [3] | Ratio IC50 [4] | Activity [10] | pIC50 [1] | Activity [2] | IC50 [5] | pIC50 [6] | Activity [7] | pIC50 [8] | Activity [9] | Activity [11] |
| --- | --- | --- | --- | --- | --- | --- | --- | --- | --- | --- | --- |
| CC(C)C(NC(=O)[C@@H]1CCCN1C(=O)[C@@H](NC(=O)OC(C)(C)C)C(C)(C)C)P(=O)(Oc1ccccc1)Oc1ccccc1 (mixture of isomers) | 5.03 | 33.3 |  | < 3.30 | 0.01548 ×10⁵ U/mL | > 500 µM | 6.17 | 0.03388 ×10⁵ U/mL |  |  |  |
| CCC(C)C(NC(=O)[C@@H]1CCCN1C(=O)[C@@H](NC(=O)OC(C)(C)C)C(C)C)P(=O)(Oc1ccccc1)Oc1ccccc1 (mixture of isomers) | 4.74 | 20 |  | 4.42 | 0.09231 ×10⁵ U/mL | > 500 µM | 6.44 | 43.9246 ×10⁵ U/mL |  |  |  |
| CCC[C@H](NC(=O)OC(C)(C)C)C(=O)N1CCC[C@H]1C(=O)NC(C(C)C)P(=O)(Oc1ccccc1)Oc1ccccc1 (mixture of isomers) | 4.25 |  |  | < 3.30 | 17.0963 ×10⁵ U/mL | > 500 µM | 6.35 | 219.8 ×10⁵ U/mL |  |  |  |
| CC(C)[C@H](NC(=O)OC(C)(C)C)C(=O)N1CCC[C@H]1C(=O)NC(C(C)(C)C)P(=O)(Oc1ccccc1)Oc1ccccc1 (mixture of isomers) | < 3.30 | inactive |  | < 3.30 | 0.217 ×10⁵ U/mL | > 500 µM | < 3.30 | 5.344 ×10⁵ U/mL |  |  |  |
| CCC(C)C(NC(=O)[C@@H]1CCCN1C(=O)[C@@H](NC(=O)OC(C)(C)C)C(C)(C)C)C(=O)c1nc2ccccc2s1 (mixture of isomers) | < 3.30 | inactive |  | < 3.30 | 2.829 ×10⁵ U/mL | > 500 µM | 5.32 | 0.2193 ×10⁵ U/mL |  |  |  |
| CCCC(NC(=O)[C@@H]1CCCN1C(=O)[C@@H](NC(=O)OC(C)(C)C)C(C)C)P(=O)(Oc1ccccc1)Oc1ccccc1 (mixture of isomers) | < 3.30 | inactive |  | < 3.30 | 1.49 ×10⁵ U/mL | > 500 µM | 6.17 | 0.4583 ×10⁵ U/mL |  |  |  |
| CCC(C)C(NC(=O)[C@@H]1CCCN1C(=O)[C@@H](NC(=O)OC(C)(C)C)[C@@H](C)CC)P(=O)(Oc1ccccc1)Oc1ccccc1 (mixture of isomers) | 4.07 |  |  | 5.89 | 0.1134 ×10⁵ U/mL | > 500 µM | 6.08 | 0.3958 ×10⁵ U/mL |  |  |  |
| CC(C)C(NC(=O)[C@@H]1CCCN1C(=O)[C@@H](NC(=O)OC(C)(C)C)C(C)C)C(=O)c1nccs1 (mixture of isomers) | < 3.30 | inactive |  |  | 33.1 ×10⁵ U/mL |  |  | 1.983 ×10⁵ U/mL |  |  |  |
| CCCC(NC(=O)[C@@H]1CCCN1C(=O)[C@@H](NC(=O)OC(C)(C)C)C(C)C)C(=O)c1nccs1 (stereo not given in full) | < 3.30 | inactive |  | < 3.30 |  | > 500 µM | < 3.82 |  |  |  |  |
| CC(C)C(NC(=O)[C@@H]1CCCN1C(=O)[C@H](C)NC(=O)OC(C)(C)C)P(=O)(Oc1ccccc1)Oc1ccccc1 (stereo not given in full) |  |  |  |  |  |  |  |  | 4.33 |  |  |
| CCC(C)C(NC(=O)[C@@H]1CCCN1C(=O)[C@@H](NC(=O)OC(C)(C)C)C(C)(C)C)P(=O)(Oc1ccccc1)Oc1ccccc1 (mixture of isomers) | < 3.30 | inactive |  | 6.28 | 0.1099 ×10⁵ U/mL | > 500 µM | 5.63 | 0.2042 ×10⁵ U/mL |  |  |  |
| CC[C@H](C)[C@H](NC(=O)OC(C)(C)C)C(=O)N1CCC[C@H]1C(=O)NC(C(C)C)P(=O)(Oc1ccccc1)Oc1ccccc1 (mixture of isomers) | 4.60 | 14.3 |  | < 3.30 | 0.5089 ×10⁵ U/mL | > 500 µM | 6.40 | 10.8851 ×10⁵ U/mL |  |  |  |
| CC(C)C(NC(=O)[C@@H]1CCCN1C(=O)[C@@H](NC(=O)OC(C)(C)C)C(C)C)C(=O)c1nc2ccccc2s1 (mixture of isomers) | 3.49 | 1.06 |  | < 3.30 | 2.539 ×10⁵ U/mL | > 500 µM | 5.59 | 0.04744 ×10⁵ U/mL |  |  | 4 log10CFU |
| CC(C)C(NC(=O)[C@@H]1CCCN1C(=O)[C@@H](NC(=O)OC(C)(C)C)C(C)C)P(=O)(Oc1ccccc1)Oc1ccccc1 (stereo not given in full) | 3.45 to 4.89 |  |  | < 3.30 | 0.00434 ×10⁵ U/mL | > 500 µM | 6.08 |  | 4.90 |  |  |

Second part, led by results:

| pIC50 [3] | Ratio IC50 [4] | Activity [10] | SMILES | pIC50 [1] | Activity [2] | IC50 [5] | pIC50 [6] | Activity [7] | pIC50 [8] | Activity [9] | Activity [11] |
| --- | --- | --- | --- | --- | --- | --- | --- | --- | --- | --- | --- |
| < 3.30 | inactive |  | CC(C)C(NC(=O)[C@@H]1CCCN1C(=O)[C@@H](NC(=O)OC(C)(C)C)C(C)C)C(=O)C(=O)C1CC1 (mixture of isomers) | < 3.30 | 55.0347 ×10⁵ U/mL | > 500 µM |  |  |  |  |  |
| < 3.30 | inactive |  | CC(C)C(NC(=O)[C@@H]1CCCN1C(=O)[C@@H](NC(=O)OC(C)(C)C)C(C)C)C(=O)N(C)C (stereo partly drawn) (Boc-Val-Pro-[ξV]-NMe2) |  | 30.9343 ×10⁵ U/mL |  |  |  |  |  |  |
| < 3.30 | inactive |  | C=CCN(C)C(=O)C(NC(=O)[C@@H]1CCCN1C(=O)[C@@H](NC(=O)OC(C)(C)C)C(C)C)C(C)C (stereo not given in full) |  | 36.2553 ×10⁵ U/mL |  |  |  |  |  |  |
| < 3.30 | inactive |  | CCN(C)C(=O)C(NC(=O)[C@@H]1CCCN1C(=O)[C@@H](NC(=O)OC(C)(C)C)C(C)C)C(C)C (stereo not given in full) |  | 34.5497 ×10⁵ U/mL |  |  |  |  |  |  |
| < 3.30 | inactive |  | CC(C)C(NC(=O)[C@@H]1CCCN1C(=O)[C@@H](NC(=O)OC(C)(C)C)C(C)C)C(=O)N(C)C1CC1 (stereo not given in full) |  | 8.3844 ×10⁵ U/mL |  |  |  |  |  |  |
| < 3.30 | inactive |  | CC(C)C(NC(=O)[C@@H]1CCCN1C(=O)[C@@H](NC(=O)OC(C)(C)C)C(C)C)C(=O)C(N)=O (stereo not given in full) |  | 29.07 ×10⁵ U/mL |  |  |  |  |  |  |
| < 3.30 |  | Active | CC(C)C(NC(=O)[C@@H]1CCCN1C(=O)[C@@H](NC(=O)OC(C)(C)C)C(C)C)B(O)O (stereo not given in full) |  | 0.09939 ×10⁵ U/mL |  |  |  |  | 3 log10CFU |  |
| < 3.30 | inactive |  | CC(=O)C(=O)C(NC(=O)[C@@H]1CCCN1C(=O)[C@@H](NC(=O)OC(C)(C)C)C(C)C)C(C)C (mixture of isomers) | < 3.30 | 86 ×10⁵ U/mL | > 500 µM | 5.87 |  |  |  |  |
| < 3.30 | inactive |  | CCC(=O)C(=O)C(NC(=O)[C@@H]1CCCN1C(=O)[C@@H](NC(=O)OC(C)(C)C)C(C)C)C(C)C (mixture of isomers) | < 3.30 | 57 ×10⁵ U/mL | > 500 µM | 5.33 | 351 ×10⁵ U/mL |  |  |  |
| < 3.30 | inactive |  | CC(C)C(CO)NC(=O)[C@@H]1CCCN1C(=O)[C@@H](NC(=O)OC(C)(C)C)C(C)C (mixture of isomers) |  | 34.6007 ×10⁵ U/mL |  |  |  |  |  |  |
